Laboratory results as given in ChEMBL document CHEMBL5376022, “Design, synthesis and biological evaluation of novel pyrimidine derivatives as bone anabolic agents promoting osteogenesis via the BMP2/SMAD1 signaling pathway” (RSC Med Chem, 2024).
Calls of active or inactive are those of the source. The rule behind the calls is not given here.

How the values were obtained:
Calvarial osteoblast [1] = assay: Induction of osteogenesis in BALB/c mouse calvarial osteoblast cells using PNPP as substrate assessed as increase in ALP activity at 0.1 to 10 nM measured after 48 hrs by spectrophotometry; assay type: functional, cell-based; settings: Calvaria, dose 0.1-10 nM
Summary of the method: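 Neonatal BALB/c calvarial osteoblasts, 2 × 10³ cells per well, adhered 24 h, then exposed to compounds (1 pM to 1 μM range) in osteoblast differentiation medium for 48 h. Cells frozen overnight at −80 or −20 °C, thawed at 37 °C to expose ectoenzyme; p-nitrophenyl phosphate added and ALP activity read at 405 nm. Untreated cells as control.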

Calvarial osteoblast [2] = assay: Cytotoxicity in BALB/c mouse calvarial osteoblast cells at 0.001 to 1000 nM incubated for 48 hrs by MTT assay; assay type: toxicity, cell-based, Calvaria; settings: 1 µM, dose 0.001-1000 nM
Summary of the method: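 Primary calvarial osteoblasts from 1–2 day old BALB/c pups (collagenase/dispase digests, α-MEM with 10% FBS) seeded at 2 × 10³ per well. MTT added for 4 h at 37 °C, formazan dissolved in DMSO, absorbance read at 570 nm.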

Calvarial osteoblast [3] = assay: Induction of cell proliferation of BALB/c mouse calvarial osteoblast cells at 0.1 nM incubated for 48 hrs by MTT assay relative to control; assay type: functional, Calvaria
Summary of the method: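 Primary calvarial osteoblasts from 1–2-day-old neonatal BALB/c pups, released by dispase/collagenase digestion and grown in α-MEM with 10% FBS. Seeded at 2 × 10³ cells per well, treated after 24 h for 48 h in α-MEM with 5% FBS, 10 mM β-glycerophosphate and 50 μg mL⁻¹ ascorbic acid. MTT added for 4 h at 37 °C, formazan dissolved in DMSO, absorbance read at 570 nm versus untreated cells.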

[4] = Induction of osteogenesis in BALB/c mouse MSC cells assessed as increase in mineral nodule formation at 0.1 nM treated for 21 days with compound refreshment for every 48 hrs by Alizarin red S staining based analysis relative to control; assay type: functional; settings: time 21 day
Summary of the method: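 Bone marrow cells were flushed from the long bones of 6–8-week-old BALB/c mice and seeded at 2 × 10⁶ per well. Medium: 10% FBS, 100 nM dexamethasone, 50 μg mL⁻¹ ascorbic acid and 10 mM β-glycerophosphate. Compound and medium were renewed every 48 h for 21 days. Cells were fixed in 4% paraformaldehyde and stained with Alizarin red (pH 4.2). Stain was eluted with 10% cetylpyridinium chloride for 1 h and read at 595 nm versus control.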

SMILES | Activity (Calvarial osteoblast [1]) | Activity (Calvarial osteoblast [2]) | Activity (Calvarial osteoblast [3]) [%] | Activity [4] [%]
COc1cc(OC)c(-c2cc(-c3ccc(Cl)cc3)nc(N)n2)cc1OC | Active | Non-Toxic |  | 
COc1cc(OC)c(-c2nc(N)nc(-c3ccc(Cl)cc3)c2Cl)cc1OC | Active | Non-Toxic | ~29 | ~26
COc1cc(OC)c(-c2cc(-c3ccc(Br)cc3)nc(N)n2)cc1OC | Active | Non-Toxic | ~30 | ~23
